test: Toxicity liver stage against HepG2, at 10uM; type: cell-based; design: test concentration 10 uM, cell line HepG2-A16-CD81EGFP; details: human, HepG2-A16-CD81EGFP cells; read-out: INHIBITION
Procedure, shortened: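 Uninfected HepG2-A16-CD81EGFP cells, 3 × 10^3 per well, 1536-well, plated on prespotted compound at 10 μM final, parasite-free screening media added to match infected plates; puromycin 10 μM positive, DMSO 0.5% negative; run in parallel with 48 h PbLuc assay at 37 °C, 5% CO2; viability by CellTiter-Glo luminescence, normalized to controls.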

Row | SMILES | cytotoxicity at 10 µM [%]
1 | OCCN(Cc1nc(-c2ccc3c(c2)OCO3)no1)Cc1cccs1 | -0.191
2 | COc1ccc2c(c1)CN(C)C(=O)CCN2CC(O)C(C)(C)C (stereo unspecified) | 4.17
3 | NC(=O)CN1CC[C@@]2(O)CCCC[C@H]2[C@@H]1c1ccc2c(c1)OCO2 | 3.26
4 | CC(C)c1ccc2c(c1)C1(CC(=O)Nc3[nH]ncc31)C(=O)N2C (stereo unspecified) | -0.582
5 | CCCN1CCc2nc(SCc3ccccc3)[nH]c(=O)c2C1 | 0.279
6 | CCSc1ccccc1C(=O)NCCn1nc(C(F)(F)F)n(C)c1=O | 6.83
7 | O=C(CN1CCC(c2nnc(C(F)(F)F)o2)CC1)Nc1cccc(Cl)c1 | -1.53
8 | COc1cc(C(=O)NCCc2ccc(Cl)cc2)on1 | -0.295
9 | CCOc1ncc(NC(=O)c2ccco2)c(OCC)n1 | -1.76
10 | CCOC(=O)C1CCN(C(=O)c2cc(Br)ccc2-n2cnnn2)CC1 | -2.41
11 | CCN(CC)c1ncc(S(=O)(=O)c2cccc(C)c2)c(N)n1 | -0.707
12 | CCC(=O)c1ccccc1NN1c2ccccc2C(=O)C1(C)OC (stereo unspecified) | 8.57
13 | Cc1cc(C(F)(F)F)nn1CCCNC(=O)C1CCC1 | -12.2
14 | Cc1c(Cn2cc(Cl)c(N)n2)cnn1C | -5.18
15 | CCCc1nc(NCCCn2ccnc2)c2c(n1)c(C)nn2CC | 8.26
16 | CCc1cc(=O)n(CC(=O)N2CCC(C)CC2)c(-c2cccc(F)c2)n1 | 7.63
17 | Cc1c(NC(=O)c2ccc(Br)cc2)c(C(=O)N(C)C)nn1C | 3.65
18 | Cc1sc(Oc2ccccc2Cl)nc1C(=O)O | 1.95
19 | CC1(c2ncc(CN3CCOCC3)cn2)CCCCO1 (stereo unspecified) | 6.08
20 | CN(C)Cc1cnc(C2CCN(C(=O)c3ccc(F)cc3)C2)[nH]1 (stereo unspecified) | -1.92
21 | Nc1cc(-c2c[nH]nc2C2CCCN2CCCc2ccccc2)ccn1 (stereo unspecified) | 3.75
22 | COc1ccc(C2(NC(=O)c3ccc(=O)n(C)n3)CCCC2)cc1 | -0.308
23 | Cc1cc(C)n(CC2CCCN2Cc2ccc(F)cc2C#N)n1 (stereo unspecified) | 7.77

Row | SMILES | cytotoxicity at 10 µM [%]
24 | CCN(CC(O)c1ccc(C)cc1)C(=O)NC(C)C (stereo unspecified) | -7.74
25 | CC(O)CN1CCC(CN(C)Cc2cc(F)cc3cccnc23)CC1 (stereo unspecified) | -1.26
26 | COc1ccncc1NC(=O)C1(c2ccc(F)cc2)CCC1 | 1.52
27 | CN(CC(=O)N1CCCC1)C(=O)c1ccccc1F | 11.7
28 | CCC(CNC(=O)c1cccc(S(=O)(=O)NC)c1)N1CCCC1 (stereo unspecified) | -4.18
29 | Cc1ccccc1C(NC(=O)CCCS(C)(=O)=O)C(C)(C)C (stereo unspecified) | -9.4
30 | COc1ccc(CNC2CCC(O)CC2)cc1OCCCC#N (stereo unspecified) | -2.56
31 | Cc1nnc(NCC(c2ccco2)N2CCCCC2)c(C#N)c1C (stereo unspecified) | -5.23
32 | CC(C)c1nc(C2CCCN(c3nccc(C(F)(F)F)n3)C2)no1 (stereo unspecified) | 5.83
33 | COCCn1ccc(NCc2scnc2C)n1 | -2.9
34 | N#CCCN(CCC#N)C(=O)c1ccc(COc2ccccc2C#N)o1 | -16.6
35 | Cc1nn(CCO)c(C)c1CNC1CCCCc2ccccc21 (stereo unspecified) | -2.42
36 | CN(Cc1cnn(C)c1)Cc1nc(Cc2cccc(Cl)c2)no1 | 6.53
37 | N#Cc1cccc(CNC(=O)NC2CCN(CC(F)F)CC2)c1 | 4.16
38 | Cc1ccc(-c2ccc(C(=O)NCC(N)=O)c(F)c2)cc1 | -0.758
39 | Cc1n[nH]c(C2CN(C(=O)c3ccc4c(c3)COC4)CCO2)n1 (stereo unspecified) | 17.4
40 | CC(CNC(=O)Nc1ccc(F)cc1-n1cccc1)N1CCOCC1 (stereo unspecified) | -8.71
41 | CCc1nncn1CCNC(=O)N1CCCC(Cc2nccn2C)C1 (stereo unspecified) | 0.548
42 | CN1CCC(N(C)C(=O)CCc2ccc(F)c(F)c2)C1=O (stereo unspecified) | -17.7
43 | O=C1NCCCCC1NS(=O)(=O)N1CCCCCC1 (stereo unspecified) | 4.15
44 | CN(C)S(=O)(=O)c1ccc(CSCC(=O)NC(C)(C)C)o1 | -1.82
45 | CCC1c2ccccc2CCN1CCNS(C)(=O)=O (stereo unspecified) | 5.56
46 | Cn1cc(C(=O)O)c(-c2ccc(F)cc2F)n1 | -4.03

Row | SMILES | cytotoxicity at 10 µM [%]
47 | O=S(=O)(N1CCCC1)N(Cc1ccccc1)CC1CCCO1 (stereo unspecified) | -0.966
48 | COc1ccccc1CNC(=O)C1=NN(c2ccc(C)cc2)C(=O)CN1 | 25.1
49 | C[S+]([O-])CCCNC(=O)c1cc(Br)c2c(c1)OCCO2 (stereo unspecified) | 16.9
50 | CCc1c(C(=O)N2CCC3(CC(=O)NC3=O)C2)csc1C (stereo unspecified) | 1.62
51 | CN(C)C(=O)c1cn2cc(-c3cccc(Cl)c3)n(CC3CC3)c(=O)c2n1 | -1.62
52 | Cc1cccc(CN2CCN(C(=O)c3cc(Cl)c[nH]c3=O)CC2)c1 | 1.47
53 | NC(=O)N1CCCC(C(=O)N2CCc3c(nc(CC4CC4)[nH]c3=O)C2)C1 (stereo unspecified) | -13.8
54 | COc1ccccc1N1CCN(C(=O)CSC(C)C)C(C)C1 (stereo unspecified) | -3.97
55 | Cc1n[nH]c(C)c1CCNC(=O)Nc1ccc2c(c1)COC2 | -20.4
56 | c1cc2c(cc1Cn1cc(C3CCOC3)nn1)OCO2 (stereo unspecified) | 3.86
57 | CC(=O)N1C[C@H](NS(=O)(=O)Cc2cccc(Cl)c2)[C@@H](C(C)C)C1 | -1.73
58 | Cc1cc2nc(C(C)C)cc(N3CCC(N(C)C)C3)n2n1 (stereo unspecified) | -3.88
59 | Cc1cccnc1N1CCN(C(=O)C(C)n2ccnc2C(C)C)CC1 (stereo unspecified) | -10.3
60 | Cc1cc(C)c2nc(CN3CCC(N4CCOC4=O)CC3)cc(O)c2c1 | -0.213
61 | CCc1cnc(N)nc1NC(C)c1cnn(C)c1 (stereo unspecified) | -0.333
62 | Cc1ocnc1C(=O)N1CCN(Cc2ccccc2)[C@@H]2CS(=O)(=O)C[C@@H]21 | -1.26
63 | Cc1nc(CN(C)C(=O)c2cc(C)sc2NC(=O)C(C)(C)C)no1 | 3.81
64 | O=C(Cc1ccncc1)N(CCO)CCSc1ccc(Cl)cc1 | 2.59
65 | O=C(c1ccccc1C(F)(F)F)N1CC[C@@H](N2CCC(O)CC2)[C@H](O)C1 | -2.49
66 | Cc1ccc(C(=O)N2C[C@@H](NS(C)(=O)=O)[C@H](C(C)C)C2)cc1O | -2.62
67 | Cc1ccc(N2CCN(C(=O)C3CN(C)C(=O)N3)CC2=O)cc1 (stereo unspecified) | -2.61
68 | CCCn1ncc(C(=O)N(Cc2cccnc2)C[C@@H]2CCC(=O)N2)c1C | 7.69
69 | COCCN(C)C(C(=O)O)c1cc(Cl)ccc1OC (stereo unspecified) | -6.92

Row | SMILES | cytotoxicity at 10 µM [%]
70 | CNc1cc(C)nc(N2CCC3(CC2)[C@H](O)C[C@@H]3O)n1 | -17.5
71 | CCOc1ccccc1-n1c(-c2cn(CC)nc2C)n[nH]c1=O | 2.81
72 | Cc1cc(C(=O)N2C[C@@H](CN3CCCCC3)[C@@H](CO)C2)ccc1O | 0.251
73 | CCCc1ncc(CN(CCOC)Cc2cccs2)cn1 | -0.683
74 | Cc1cccc2c1nc(COCC(=O)O)n2-c1ccsc1 | -0.793
75 | CNC(=O)[C@@H]1C[C@H](N)CN1S(=O)(=O)c1cc(C)c(Cl)cc1C | -0.869
76 | Cc1cc(NC(=O)CNCc2csc(-c3ncccn3)n2)ccc1Cl | -7.21
77 | O=C1CC(NCc2ccccn2)CN1CCc1ccc(F)cc1 (stereo unspecified) | 7.18
78 | O=C(CCCn1ccnc1)N1CCC2(CC1)[C@H](O)C[C@@H]2OCCO | 3.31
79 | O=C1N(Cc2cccc(F)c2F)CCCC1(O)CN1CCCOCC1 (stereo unspecified) | 18.3
80 | Cc1ccc(NC2CCN(C(=O)c3ccc4c(c3)CCC4)CC2)nn1 | -8.19
81 | Cc1cc(C)c(CNC(=O)N(C)Cc2cccc(F)c2)c(=O)[nH]1 | -1.62
82 | c1ccc(-c2nc(CN3CCOC(Cn4cncn4)C3)cs2)cc1 (stereo unspecified) | -4.33
83 | CC(C)(C)c1n[nH]c(C2CN(C(=O)CCc3ccco3)CCO2)n1 (stereo unspecified) | -8.24
84 | Cn1nccc1C(=O)Nc1cc(C(F)(F)F)c[nH]c1=O | -6.54
85 | COc1cc(CNCCn2cc(C)cn2)cc2c1OCCO2 | -9.07
86 | c1ccc(-c2nc(CN3CCCC3Cn3cncn3)no2)cc1 (stereo unspecified) | -7.22
87 | CC(=O)NCc1ccc(C(=O)NC2CCc3nc(C)cn3C2)o1 (stereo unspecified) | -3.81
88 | Cc1nccn1C1CCCN(C(=O)c2ccnc(-n3ccnc3)c2)C1 (stereo unspecified) | 0.998
89 | COCCN1CCC(CNCc2c[nH]nc2C(C)(C)C)CC1 | -17
90 | Cc1cccc(CN(C)Cc2nc3c(cnn3C)c(=O)[nH]2)c1 | -8.08
91 | CCn1cc(NC(=O)NCC(c2cccc(F)c2)N(C)C)cn1 (stereo unspecified) | 0.633
92 | CCC(O)CN1CCN(C(=O)c2cccn2Cc2ccccc2)CC1 (stereo unspecified) | -8.03

Row | SMILES | cytotoxicity at 10 µM [%]
93 | CCNC(c1cccnc1)c1ccc(F)c(F)c1 (stereo unspecified) | 1.03
94 | C1CC(c2noc(C3CC3)n2)CN(Cc2noc(C3CC3)n2)C1 (stereo unspecified) | -5.16
95 | COCc1nc(C(=O)N2CCCC(n3cccn3)C2)cs1 (stereo unspecified) | -7.42
96 | CC(NC(=O)NCc1ccc(Cl)s1)c1ccccn1 (stereo unspecified) | 1.64
97 | Cc1noc(C(C)C)c1C(=O)N1CCCN(Cc2cscn2)CC1 | -3.56
98 | CCc1nnc(CN2CCN(C(=O)c3ccccn3)CC2)o1 | 3.49
99 | Cc1oc(-c2ccco2)nc1CC(=O)N1CCN(C2CCC2)CC1 | 4.33
100 | CCC(CO)NCc1ccc(-c2ccc(Cl)cc2)o1 (stereo unspecified) | 5.24
101 | c1ccc(OC[C@]23COC[C@H]2CN(Cc2ccoc2)C3)nc1 | -8.63
102 | CN(C)c1ncc2c(c1C(=O)O)CCN(Cc1ccco1)C2 | 3.57
103 | O=C(C1CCOC1)N1C[C@H]2CN(Cc3cccnc3)C(=O)[C@H]2C1 (stereo partly specified) | -108
104 | CN(C)C(=O)N1CCN(Cc2cnn(C)c2)CC2(CNC(=O)C2)C1 (stereo unspecified) | 1.21
105 | O=C(CN1CCN(CC(O)C2CC2)CC1)NCc1ccccc1Cl (stereo unspecified) | 5.23
106 | CN1C(=O)C2(CCN(S(C)(=O)=O)CC2)c2cc(F)ccc21 | -106
107 | CCCC(=O)NC1CCc2c(ccc(=O)n2Cc2csc(C)n2)C1 (stereo unspecified) | 3.79
108 | CCOc1ncccc1Cn1cc2[nH]cccc-2c1=O | 1.93
109 | Cc1cccc(C(=O)N2C[C@@H]3CC[C@H]2CN(S(=O)(=O)N(C)C)C3)n1 | 7.4
110 | O=C1C[C@@H]2CC[C@H](CN1)N2C1CSCCSC1 | -2.26
111 | O=C(c1ccco1)N1C2CCC(O)(CC2)C1CN1CCOCC1 (stereo unspecified) | 6.93

Source: ChEMBL document CHEMBL4513216, “Probing the Open Global Health Chemical Diversity Library for Multistage-Active Starting Points for Next-Generation Antimalarials” (ACS Infect Dis, 2020)
